TRPC4 act – activators of mouse TRPC4 channel. Q9QUQ5. HEK293 TRPC4beta/mu-opioid, Fluo4 calcium fluorescence; active compounds read high. B-score at 10 µM. 0.49% of 310,000 active;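 active = B-score above 5 SD of library B-scores, and initial fluorescence ratio not above library mean plus 5 SD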;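 also: positive B-score marks a calcium rise read as TRPC4 activation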
Target sequence (Q9QUQ5 whole entry, looked up): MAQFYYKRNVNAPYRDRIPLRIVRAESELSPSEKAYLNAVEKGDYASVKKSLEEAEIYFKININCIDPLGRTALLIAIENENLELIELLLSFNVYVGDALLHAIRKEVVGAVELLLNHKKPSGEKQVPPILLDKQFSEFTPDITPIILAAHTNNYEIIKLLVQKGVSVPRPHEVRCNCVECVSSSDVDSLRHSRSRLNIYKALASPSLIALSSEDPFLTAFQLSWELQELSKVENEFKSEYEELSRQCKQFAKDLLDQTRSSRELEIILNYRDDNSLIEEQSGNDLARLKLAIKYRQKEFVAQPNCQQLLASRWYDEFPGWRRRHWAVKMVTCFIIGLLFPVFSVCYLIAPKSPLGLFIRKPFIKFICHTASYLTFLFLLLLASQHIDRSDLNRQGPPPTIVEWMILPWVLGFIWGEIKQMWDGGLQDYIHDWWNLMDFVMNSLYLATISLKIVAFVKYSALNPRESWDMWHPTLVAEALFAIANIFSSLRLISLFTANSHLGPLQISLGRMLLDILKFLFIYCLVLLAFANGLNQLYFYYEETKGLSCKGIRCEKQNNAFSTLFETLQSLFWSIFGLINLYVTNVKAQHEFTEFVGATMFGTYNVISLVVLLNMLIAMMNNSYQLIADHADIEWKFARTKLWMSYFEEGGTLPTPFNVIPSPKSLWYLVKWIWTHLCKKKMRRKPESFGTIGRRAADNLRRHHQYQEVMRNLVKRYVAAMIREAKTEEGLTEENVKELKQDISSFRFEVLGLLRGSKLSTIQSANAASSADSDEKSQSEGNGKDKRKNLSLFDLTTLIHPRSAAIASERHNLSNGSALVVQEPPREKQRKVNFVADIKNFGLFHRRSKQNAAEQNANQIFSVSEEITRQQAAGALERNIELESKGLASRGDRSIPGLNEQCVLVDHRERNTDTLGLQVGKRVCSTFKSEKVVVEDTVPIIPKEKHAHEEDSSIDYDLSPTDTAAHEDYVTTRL
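Assay system: HEK293 cells stably co-expressing mouse TRPC4beta and mu-opioid receptor / Timing: Fluo4 dye loading 45 min at room temperature, 110 s recording / Signal: Fluo4 calcium-sensitive dye fluorescence, kinetic, 1 Hz baseline / Read-out: integrated baseline-normalised fluorescence ratio, converted to per-well B score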
TRPC4 inh – TRPC4 (mouse) channel inhibition | HEK293 TRPC4beta/mu-opioid, DAMGO-evoked Fluo4 calcium flux; active compounds read low | B-score at 10 µM | 0.39% of 300,000 active;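 active = B-score over 3 SD under the library average, no early fluorescence shift, positive overall ratio signal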
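Test system – stable TRPC4beta/mu-opioid receptor HEK293 cells · Probe or stimulus – DAMGO, a submaximal dose followed by a maximal one · Dosing – one concentration per compound · Signal – Fluo4 calcium fluorescence by kinetic imaging, 5 s 1 Hz baseline · Evaluation – per-well B score of integrated baseline-normalized Fluo4 ratio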
TRPC4 potent – allosteric potentiators of mouse TRPC4 channel. 0.42% of 310,000 active. B-score at 10 µM. HEK293 TRPC4beta/mu-opioid, DAMGO EC20, Fluo-4 Ca2+ flux; active compounds read high. AID 2227;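 active = B-score of calcium response area above 5 SD of library B-scores, with initial fluorescence ratio within 5 SD of library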;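 also: B-score of integrated fluorescence ratio over time as area under calcium response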
TRPC6 inh – blocks the mouse TRPC6 cation channel; Q61143; HEK293-TRPC6, membrane potential dye, ACh-evoked depolarization; active compounds read low; B-score at 10 µM; 1.1% of 310,000 active;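 active = B-score under library mean minus 3 SD, initial fluorescence not abnormally high, positive integrated signal ratio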;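 also: B-score derived from integrated fluorescence ratio over the kinetic read; more negative B-score means stronger inhibition of depolarization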
TRPC6 act – mouse TRPC6 channel activation | HEK293-TRPC6 membrane potential dye fluorescence; active compounds read high | B-score at 10 µM | 0.13% of 310,000 active | AID 2550;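 active = B-score of the integrated fluorescence ratio above library mean plus 3 SD, and starting fluorescence ratio within library mean plus 5 SD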;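 also: higher score means more depolarization so channel activation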
* = called active by the depositor; i = inactive. The list is not random: actives were taken first. Their share in the collection is about 2.3%.

SMILES	TRPC4 act	TRPC4 inh	TRPC4 potent	TRPC6 inh	TRPC6 act
COCCNC(=O)/C(C#N)=C/c1ccccc1Br	i	i	13*	i	i
O=C(COc1ccc(Br)cc1Br)NNC(=O)c1cccs1	i	i	i	i	i
CC(C)C[C@H](NC(=O)N1CCn2c1nc1ccccc12)C(=O)NC1CCCCC1	i	i	i	i	i
COC(=O)c1ccc(C(=S)NCC2(N(C)C)CCCCC2)cc1	101*	i	i	i	i
CCOC(=O)C1(Cc2cccc(F)c2)CCN(Cc2ccon2)CC1	i	i	i	i	i
OC(COC(c1ccccc1)c1ccccc1)CN1CCN(c2cccc(Cl)c2)CC1 (stereo not given)	i	i	i	i	i
CC(=O)N1c2ccc(S(=O)(=O)N3CCCCC3)cc2CC1C(=O)Nc1ccc(C)cc1 (stereo not given)	i	i	i	i	i
CCOC(=O)C1(Cc2cccc(OC)c2)CCN(Cc2cnc(SC)nc2)CC1	i	-5*	i	i	i
c1csc(CNc2nc(-c3cccs3)nc3ccccc23)c1	i	-6*	i	i	i
COc1cc(/C=C2\C(=N)N3N=CSC3=NC2=O)ccc1OS(=O)(=O)c1ccccc1	i	i	i	i	i
OCCN(CCO)c1ncnc2c1sc1nc(N3CCOCC3)c3c(c12)CCCC3	i	i	15*	i	i
Cc1cc(S(=O)(=O)Nc2ccc(C(=O)NCC(c3ccco3)N3CCCCC3)cc2)ccc1F (stereo not given)	i	i	i	i	i
CC(NCCC1(Cc2ccccc2Cl)CCOC(C)(C)C1)c1cccs1 (stereo not given)	68*	i	i	i	i
CCOc1ccccc1C(=O)N(CN1CCCC1=O)c1cccc(Cl)c1	46*	i	i	i	i
COc1cc(-c2n[nH]c(=S)n2-c2ccc(Br)cc2)cc(OC)c1OC	i	i	i	i	i
COc1cccc(-c2ccc(NC(=O)C3CCCN(Cc4ccc(CO)o4)C3)cc2)c1 (stereo not given)	i	i	i	i	i
CCc1sc(C(C2C(=O)CC(C)(C)CC2=O)C2C(=O)CC(C)(C)CC2=O)cc1[N+](=O)[O-]	95*	i	i	i	i
Clc1ccc(OCCN2CCCCC2)cc1Cl	i	i	26*	i	i
CC(C)CCN(C(=O)c1csnn1)C(C(=O)NC1CCCCC1)c1ccc(F)cc1 (stereo not given)	i	i	i	i	i
CC(=O)c1ccc(N2CCN(CC(O)COC(c3ccccc3)c3ccccc3)CC2)cc1 (stereo not given)	i	i	11*	i	i
CN(C)CCCN(Cc1cc2cc3c(cc2[nH]c1=O)OCO3)C(=S)NCc1ccco1	i	-6*	i	i	i
CCOC(=O)CSc1nc2c(sc(=S)n2-c2ccccc2OC)c(=O)n1Cc1ccco1	i	-5*	i	-5.7*	i
COc1ccc(Br)cc1CN1CCCC(C(=O)N2CCCCCC2)C1 (stereo not given)	i	-6*	i	i	i
CC(C)n1c(SCC(=O)N2c3ccccc3Sc3ccccc32)nc2c1c(=O)n(C)c(=O)n2C	i	i	17*	i	i
Cc1cc(N2CCCN(C)CC2)nc2cc(Cl)ccc12	i	i	13*	i	i
SMILES	TRPC4 act	TRPC4 inh	TRPC4 potent	TRPC6 inh	TRPC6 act
CC(COc1ccccc1)N1CCC(CO)(Cc2ccccc2)CC1 (stereo not given)	i	-9*	i	i	i
CC(=O)Nc1ccc(CN2CCCC(CO)(Cc3ccccc3C)C2)cc1 (stereo not given)	i	i	i	i	i
CCCNC(=S)N1CC2(C)CN(C(=O)C(=O)OC)CC(C)(C1)C2=O	i	i	i	i	i
CSCC[C@H](NC(=O)N1CCn2c1nc1ccccc12)C(=O)NCc1ccc(F)cc1	i	i	20*	i	i
C=CCc1cc(Cl)ccc1OCCn1ccnc1	116*	i	14*	i	i
CN1CCCN(S(=O)(=O)c2cccc(Cl)c2Cl)CC1	i	i	i	i	i
N#Cc1c(N)sc2c1CCCCCC2	i	-7*	i	i	i
CCCCSc1nc2[nH]ncc2c(=O)[nH]1	i	i	i	i	i
Nc1c2c(nc3sc4c(c13)CCCC4)CCCCCC2	i	i	i	i	i
Cc1cc(NC(=O)Cn2cc([N+](=O)[O-])cn2)no1	i	i	i	i	i
OCCN1CCN(C2CCC(c3ccc(F)cc3)c3ccc(F)cc32)CC1 (stereo not given)	i	i	13*	i	i
CC1(C)CC(=O)c2c(nc3ccccc3c2N)C1	i	i	i	i	i
Cc1cc([N+](=O)[O-])ccc1NCc1ccco1	i	-6*	i	i	i
C/C(=N\Nc1cc(N2CCOCC2)ncn1)c1ccc(O)cc1	i	i	i	i	i
NCCCCCCNS(=O)(=O)c1cccc2c(Cl)cccc12	95*	i	i	i	i
O=C(Nc1ccc2c(c1)OCO2)c1cc(-c2ccc(O)cc2)on1	i	i	i	i	i
CCCCN(CC)CCNC(=O)C1CCN(S(=O)(=O)c2cccc3nsnc23)CC1	i	i	i	i	i
COCCCn1c(N)c(-c2nc3ccccc3n2C)c2nc3ccccc3nc21	74*	i	i	i	i
O=C(NCC(c1ccco1)N1CCCC1)c1sc2ccccc2c1Cl (stereo not given)	43*	i	i	i	i
Nc1cc(C(F)(F)F)ccc1Nc1ccccc1	i	-6*	i	i	i
Cc1ccc(C(=O)NC(=S)Nc2c(C)ccc3nsnc23)cc1	i	-5*	i	i	i
NC(=O)C1CCCN(CC(O)COCc2ccc(Cl)cc2)C1 (stereo not given)	189*	i	i	i	i
COc1ccccc1CNC(=O)Cn1cccc1C(=O)c1ccccc1	i	i	i	i	i
Cc1ccc(-n2nc3cc(C)c(N)cc3n2)cc1	i	i	i	i	i
Cc1ccc2c(c1)C1CN(C)CCC1N2C(=S)NC(=O)c1ccc(Br)cc1 (stereo not given)	i	i	17*	i	i
Nc1ccc(C(=O)OCC(=O)NC(=O)c2ccccc2)cc1[N+](=O)[O-]	i	i	i	i	i
